# Source: ChEMBL document CHEMBL3085637, “Synthesis and anticancer potential of certain novel 2-oxo-N'-(2-oxoindolin-3-ylidene)-2H-chromene-3-carbohydrazides” (Eur J Med Chem, 2013)
# Tested on: HT-29
# Assay: Inhibition of side population in human HT-29 cells at 100 uM after 90 mins using vybrant dyecycle violet staining by FACS analysis
# Format: functional
# Conditions: HT-29, 1.5 h
# Outline: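 HT-29 cells were stained in medium with Vybrant DyeCycle Violet for 90 min at 37 °C, centrifuged and washed with medium. Side-population cells were identified by flow cytometry histograms. The reference control was verapamil, which blocks the transporter responsible for dye exclusion. Results are % side-population inhibition ± SD.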
smiles,measurement,value
COc1ccc(CCN(C)CCCC(C#N)(c2ccc(OC)c(OC)c2)C(C)C)cc1OC (stereo unspecified),inhibition at 100 µM,95%
